Experimental data reported in ChEMBL document CHEMBL5053559, “Photoaffinity-Based Chemical Proteomics Reveals 7-Oxocallitrisic Acid Targets CPT1A to Trigger Lipogenesis Inhibition” (ACS Med Chem Lett, 2021).
Active and inactive are the calls of the source.

What was measured:
AML12 [1] = assay: Cytotoxicity against mouse AML12 cells assessed as cell viability at 10 uM measured after 24 hrs by MTT assay; format: cell-based; settings: aml12, 24 h
AML12 [2] = assay: Inhibition of oleic acid-induced lipid accumulation in mouse AML12 cells with Si-RNA-induced ECHS1 knockdown; format: functional, cell-based
AML12 [3] = assay: Inhibition of oleic acid-induced lipid accumulation in mouse AML12 cells at 40 uM preincubated with oleic acid for 24 hrs followed by addition of compounds and measured after 24 hrs by Oil red O staining based microscopic assay; format: functional, cell-based
How it was run: (§1)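 Normal mouse liver AML12 cells loaded with 0.15 mM oleic acid in BSA to induce lipid droplets, then given compound for 24 h. DMSO vehicle as control. Stained with Oil Red O and quantified by image analysis. Mean ± SEM, n = 3.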

AML12 [4] = assay: Cytotoxicity against mouse AML12 cells assessed as cell viability at 5 uM measured after 24 hrs by MTT assay; format: cell-based; settings: aml12, 24 h
AML12 [5] = assay: Activation of CPT1A in mouse AML12 cells assessed as inhibition of oleic acid-induced lipid accumulation using L-carnitine and palmitoyl CoA as substrates pretreated with ETO for 6 hrs followed by addition of compound at 40 uM measured after 48 hrs by […] reagent based enzymatic assay; format: cell-based
How it was run: (§2)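 Lysates of AML12 cells grown in medium with 0.15 mM oleic acid. Cells pretreated 6 h with ETO or with DMSO, then exposed to compound for 24 h (legend says 48 h). Lysis by sonication in 0.5 M Tris, 0.15 M KCl and protease inhibitors. Protein measured by Bradford. Activity expressed as nmol CoA-SH released per min per mg protein. Mean ± SEM, n = 3.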

AML12 [6] = assay: Inhibition of oleic acid-induced lipid accumulation in mouse AML12 cells with siRNA-induced CPT1A knockdown at 40 uM measured after 24 hrs by Oil red O staining based microscopic assay; format: functional, cell-based
How it was run: (§3)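 AML12 cells either transfected with siRNA against CPT1A or pretreated with 20 μM etomoxir, with negative-control comparison. Cells then loaded with oleic acid and exposed to compound at 40 μM for 24 h. Lipid read by Oil Red O staining with image quantification. Mean ± SEM, n = 3.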

AML12 [7] = assay: Activation of CPT1A in mouse AML12 cells assessed as inhibition of oleic acid-induced lipid accumulation using L-carnitine and palmitoyl CoA as substrates pretreated with ETO for 6 hrs followed by addition of compound at 20 uM measured after 48 hrs by […] reagent based enzymatic assay; format: cell-based; how it was run: as §2
AML12 [8] = assay: Inhibition of oleic acid-induced lipid accumulation in mouse AML12 cells assessed as increased expression of CPT1A preincubated with ETO at 40 uM measured after 24 hrs by Oil red O staining based microscopic assay; format: functional, cell-based; how it was run: as §3
AML12 [9] = assay: Activation of CPT1A in mouse AML12 cells assessed as inhibition of oleic acid-induced lipid accumulation using L-carnitine and palmitoyl CoA as substrates at 20 uM measured after 48 hrs by […] reagent based assay relative to control; format: cell-based; settings: filed as activator; how it was run: as §2
AML12 [10] = assay: Activation of CPT1A in mouse AML12 cells assessed as inhibition of oleic acid-induced lipid accumulation using L-carnitine and palmitoyl CoA as substrates at 40 uM measured after 48 hrs by […] reagent based enzymatic assay relative to control; format: cell-based; settings: filed as activator; how it was run: as §2
AML12 [11] = assay: Cytotoxicity against mouse AML12 cells assessed as cell viability at 20 uM measured after 24 hrs by MTT assay; format: cell-based; settings: aml12, 24 h
AML12 [12] = assay: Inhibition of oleic acid-induced lipid accumulation in mouse AML12 cells at 20 uM preincubated with oleic acid for 24 hrs followed by addition of compounds and measured after 24 hrs by Oil red O staining based microscopic assay; format: functional, cell-based; how it was run: as §1
AML12 [13] = assay: Cytotoxicity against mouse AML12 cells assessed as cell viability at 40 uM measured after 24 hrs by MTT assay; format: cell-based; settings: aml12, 24 h
AML12 [14] = assay: Inhibition of oleic acid-induced lipid accumulation in mouse AML12 cells with Si-RNA-induced ACSL1 knockdown; format: functional, cell-based
AML12 [15] = assay: Inhibition of oleic acid-induced lipid accumulation in mouse AML12 cells with Si-RNA-induced FADS3 knockdown; format: functional, cell-based

CC(C)c1ccc2c(c1)C(=O)C[C@H]1[C@](C)(C(=O)O)CCC[C@]21C
inactive: Activity (AML12 [5]) | inhibition (AML12 [6]) | Activity (AML12 [7]) | inhibition (AML12 [8])
1.6: fold change (FC) (AML12 [10])
Non-Toxic: Activity (AML12 [1]) | Activity (AML12 [4]) | Activity (AML12 [11]) | Activity (AML12 [13])
1.5: fold change (FC) (AML12 [9])
active: inhibition (AML12 [2]) | inhibition (AML12 [3]) | inhibition (AML12 [12]) | inhibition (AML12 [14]) | inhibition (AML12 [15])
